Active and inactive are the calls of the source. The calls are words filed in the database; no cut-off is given here.

The target of assay [1] is DNA topoisomerase 2-alpha (Homo sapiens) (UniProt P11388). The settings on record: 20 to 50 uM.
The test system of assay [2] is Nucleic Acid. In words: Binding affinity to Escherichia coli supercoiled pUC19 DNA assessed as intercalation at 0.2 to 5 uM by agarose gel electrophoresis in presence of human DNA topoisomerase 1. The format is nucleic-acid assay. The method in brief:
(§1)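 Supercoiled pUC19 plasmid was incubated with or without compound across the stated µM range, then relaxed with human topoisomerase I. Reactions were stopped with SDS and proteinase K. Samples were run on a 1% agarose gel in TBE for 2 h at 120 V and post-stained with ethidium bromide. Supercoiled, relaxed and nicked bands were scored under UV.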

Assay [3] addresses DNA topoisomerase 2-alpha (Homo sapiens) (UniProt P11388). In words: Inhibition of DNA topoisomerase 2 (unknown origin)-mediated DNA cleavage assessed as linear band at 50 uM by agarose gel electrophoresis. In outline:
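Topoisomerase II DNA cleavage assay was run per an earlier method, with etoposide as the Topo II poison positive control. Compounds came from 10 mM DMSO stocks freshly diluted in aqueous buffer.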

The target in assay [4] is T1, DNA topoisomerase 1 (Homo sapiens) (UniProt P11387).
T1 sequence (whole entry): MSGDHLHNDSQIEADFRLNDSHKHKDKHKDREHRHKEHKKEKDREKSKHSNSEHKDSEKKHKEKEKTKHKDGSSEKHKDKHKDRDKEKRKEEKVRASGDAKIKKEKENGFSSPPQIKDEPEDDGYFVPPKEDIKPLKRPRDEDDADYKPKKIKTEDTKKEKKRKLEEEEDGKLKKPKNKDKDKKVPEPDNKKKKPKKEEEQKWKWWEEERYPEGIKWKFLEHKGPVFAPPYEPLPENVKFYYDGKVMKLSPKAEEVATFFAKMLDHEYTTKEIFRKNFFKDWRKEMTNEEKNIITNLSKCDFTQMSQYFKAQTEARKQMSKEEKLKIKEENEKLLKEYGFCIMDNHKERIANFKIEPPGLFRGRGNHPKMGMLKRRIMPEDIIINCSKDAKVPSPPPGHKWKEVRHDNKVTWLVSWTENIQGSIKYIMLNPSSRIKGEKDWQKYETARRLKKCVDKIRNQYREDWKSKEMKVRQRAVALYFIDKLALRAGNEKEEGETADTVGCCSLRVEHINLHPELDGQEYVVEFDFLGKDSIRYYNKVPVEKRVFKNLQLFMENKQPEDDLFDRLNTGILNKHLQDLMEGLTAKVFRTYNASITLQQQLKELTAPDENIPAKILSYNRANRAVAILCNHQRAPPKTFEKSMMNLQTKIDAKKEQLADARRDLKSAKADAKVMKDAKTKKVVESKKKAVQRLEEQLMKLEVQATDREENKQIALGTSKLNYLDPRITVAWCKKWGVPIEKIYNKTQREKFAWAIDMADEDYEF
In words: Inhibition of human topoisomerase 1-mediated DNA cleavage assessed as accumulation of nicked DNA at 1 to 50 uM by agarose gel electrophoresis. In outline: as §1

The nature of assay [5]: Binding affinity to DNA (unknown origin) assessed as inhibition of DNase1-mediated cleavage at 2 to 5 uM by DNase1 footprinting assay. In outline: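 DNase I footprinting run essentially per an earlier protocol. Gels were exposed to a storage screen at room temperature and then scanned. Compounds were made as 10 mM DMSO stocks and freshly diluted into aqueous buffer.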

The subject of assay [6] is DNA. In words: Binding affinity to calf thymus DNA at 50 uM by circular dichroism spectra analysis. Type of assay: nucleic-acid assay. The settings on record: Bos taurus. The method in brief: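 Drug (50 µM) was incubated in BPE buffer with or without CT-DNA at 0.1–100 µM. CD spectra were recorded from 480 to 230 nm in a 10 mm quartz cell at 20 °C under Peltier control.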

Assay [7] concerns DNA. In words: Binding affinity to calf thymus DNA assessed as hypochromic effect at 20 uM by UV-Visible spectroscopy relative to control. The format is nucleic-acid assay. The settings on record: Bos taurus. In outline: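 Compound (20 µM) in BPE buffer pH 7.1 was titrated with CT-DNA, 10–100 µM in 10 µM steps and then to 200 µM in 20 µM steps (base pairs). Spectra were recorded from 230–530 nm in a 10 mm quartz cuvette, referenced against a cuvette holding the same DNA concentration.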

For assay [8], the system named is DNA. In words: Binding affinity to calf thymus DNA assessed as change in melting temperature at 1 drug/DNA ratio by spectrophotometry. Type of assay: nucleic-acid assay. The settings on record: Bos taurus. In outline:
(§2)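 CT-DNA (20 µM) was dialyzed and incubated alone or with compound at drug/base-pair ratio R 0.25–1 in BPE buffer (6 mM Na2HPO4, 2 mM NaH2PO4, 1 mM EDTA, pH 7.1). A260 was read every min from 20–100 °C at 1 °C/min against a compound-matched reference. Tm was taken from the first-derivative midpoint, and ΔTm = Tm(drug+DNA) − Tm(DNA alone).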

For assay [9], the system named is DNA. In words: Binding affinity to calf thymus DNA assessed as change in melting temperature at 0.5 drug/DNA ratio by spectrophotometry. The settings on record: Bos taurus. Type of assay: nucleic-acid assay. In outline:
as §2

Assay [10] is described as follows: Cytotoxicity against human H460 cells after 72 hrs by MTT assay. The settings on record: Homo sapiens, NCI-H460, 72 h. The format is functional, cell-based, NCI-H460. In outline: (§3)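 HCT 116 and H 460 were seeded at 3×10^4 cells/mL and MCF-7 at 5×10^4 cells/mL in DMEM with 10% FBS, 2 mM glutamine and antibiotics, at 37 °C in 5% CO2. Compounds were added after 24 h (DMSO <1%). After 72 h, MTT absorbance was read at 570 nm. Runs were technical quadruplicates with ≥2 biological replicates, and IC50 was obtained by linear interpolation around 50% growth.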
In general terms: Tetrazolium dyes change colour on reduction, which living cells bring about.

Assay [11] concerns DNA. In words: Binding affinity to calf thymus DNA assessed as change in melting temperature at 0.25 drug/DNA ratio by spectrophotometry. The settings on record: Bos taurus. Type of assay: nucleic-acid assay. In outline: as §2
Assay [12] has as its system MCF7. In words: Cytotoxicity against human MCF7 cells after 72 hrs by MTT assay. Type of assay: functional, cell-based. The settings on record: Homo sapiens, MCF7, 72 h. The method in brief: as §3
The subject of assay [13] is HCT-116. In words: Cytotoxicity against human HCT116 cells after 72 hrs by MTT assay. The format is functional, cell-based. The settings on record: Homo sapiens, HCT-116, 72 h. The method in brief:
as §3

Sequence of DNA topoisomerase 2-alpha (Homo sapiens) (P11388 whole entry): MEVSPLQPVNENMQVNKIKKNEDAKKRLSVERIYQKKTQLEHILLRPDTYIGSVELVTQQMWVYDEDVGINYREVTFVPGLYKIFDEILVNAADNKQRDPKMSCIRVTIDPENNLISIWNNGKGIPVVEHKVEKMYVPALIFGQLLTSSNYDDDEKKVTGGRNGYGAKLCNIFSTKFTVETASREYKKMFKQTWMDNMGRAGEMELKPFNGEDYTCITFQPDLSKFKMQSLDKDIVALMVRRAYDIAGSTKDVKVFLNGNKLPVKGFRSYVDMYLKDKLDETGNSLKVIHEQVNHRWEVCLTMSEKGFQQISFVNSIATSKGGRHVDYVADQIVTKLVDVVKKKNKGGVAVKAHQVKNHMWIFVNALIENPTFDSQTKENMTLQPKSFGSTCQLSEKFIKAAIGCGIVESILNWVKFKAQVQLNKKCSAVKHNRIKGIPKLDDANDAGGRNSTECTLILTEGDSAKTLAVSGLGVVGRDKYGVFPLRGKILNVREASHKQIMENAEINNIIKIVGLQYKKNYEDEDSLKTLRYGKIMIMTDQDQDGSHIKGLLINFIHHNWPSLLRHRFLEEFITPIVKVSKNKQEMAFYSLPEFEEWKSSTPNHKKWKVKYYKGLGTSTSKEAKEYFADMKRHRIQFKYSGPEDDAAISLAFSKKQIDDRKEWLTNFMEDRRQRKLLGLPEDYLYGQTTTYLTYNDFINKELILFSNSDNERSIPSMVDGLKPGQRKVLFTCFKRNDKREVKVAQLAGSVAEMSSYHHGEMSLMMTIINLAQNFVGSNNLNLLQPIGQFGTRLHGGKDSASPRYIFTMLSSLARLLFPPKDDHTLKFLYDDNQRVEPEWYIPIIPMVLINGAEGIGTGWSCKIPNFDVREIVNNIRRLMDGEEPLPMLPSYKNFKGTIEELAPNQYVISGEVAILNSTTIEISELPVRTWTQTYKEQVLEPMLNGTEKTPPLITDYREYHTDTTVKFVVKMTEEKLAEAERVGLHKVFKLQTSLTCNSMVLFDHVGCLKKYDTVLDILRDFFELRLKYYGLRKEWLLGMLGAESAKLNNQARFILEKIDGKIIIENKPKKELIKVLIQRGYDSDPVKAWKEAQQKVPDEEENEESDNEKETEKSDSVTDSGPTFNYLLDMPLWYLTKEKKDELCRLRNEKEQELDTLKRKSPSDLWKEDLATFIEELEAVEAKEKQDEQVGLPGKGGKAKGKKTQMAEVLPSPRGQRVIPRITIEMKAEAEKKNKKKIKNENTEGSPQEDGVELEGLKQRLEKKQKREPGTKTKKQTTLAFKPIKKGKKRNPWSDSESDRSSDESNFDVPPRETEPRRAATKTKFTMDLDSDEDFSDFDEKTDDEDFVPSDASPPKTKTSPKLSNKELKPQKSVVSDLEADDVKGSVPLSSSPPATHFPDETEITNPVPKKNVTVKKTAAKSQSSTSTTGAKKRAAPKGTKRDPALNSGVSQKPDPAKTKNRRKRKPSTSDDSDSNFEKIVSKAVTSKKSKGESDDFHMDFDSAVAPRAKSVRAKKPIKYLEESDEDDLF

Regarding `COc1cc([C@@H]2c3cc4c(cc3[C@@H](O[C@@H]3O[C@@H]5CO[C@@H](C)O[C@H]5[C@H](O)[C@H]3O)[C@H]3COC(=O)[C@H]23)OCO4)cc(OC)c1O`, in [1], the inhibition result was “Active”.

As a reminder, the ΔTm is the change in melting temperature against a reference sample. Usually IC50 stands for the concentration at which inhibition is half-maximal. Lower therefore signals greater potency in that assay. For the molecule `C[N+](C)(C)c1ccc2[nH]c(=O)c3sc4ccccc4c3c2c1`, the outcome in [2] and in assay [5] was Active. In addition, the “Topo II DNA cleavage inhibition (active/not active)” value in assay [3] was “inactive”. Also, the inhibition result in assay [4] is “inactive”. Further, the result in assay [6] was inactive. For the same molecule, the Activity in [7] amounted to 49%. Further, the thermal shift (ΔTm) in assay [8] is 16.9 °C; in assay [9], 12.8 °C; in [11] it was 10 °C. Besides, the results for the 50% inhibitory concentration (IC50) in [10], in assay [12] and in assay [13] were over 100 µM, 50 µM and over 100 µM, respectively.

The values above are taken from ChEMBL document CHEMBL3102786, “Anilides and quinolones with nitrogen-bearing substituents from benzothiophene and thienothiophene series: synthesis, photochemical synthesis, cytostatic evaluation, 3D-derived QSAR analysis and DNA-binding properties” (Eur J Med Chem, 2014).
